ChEMBL document CHEMBL4689842, “EUbOPEN Chemogenomics Library wave 1” (2021)
Values joined by “and” are separate entries in the source; they are usually repeats but may differ in a detail not shown here. Equal entries are not always repeated.

Test system: Fibroblast
Assay: Multiplex assay against human fibroblast
Format: toxicity, cell-based
Outline: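 Live cells carried four stains from seeding: Hoechst33342, BioTracker Green Microtubule Cytoskeleton Dye, MitoTracker Red and Annexin V Alexa Fluor 680. They were imaged on a CQ1 microscope at 37°C and 5% CO2 after compound addition. Using CellPathfinder machine-learning gating, cells were split into Hoechst high-intensity objects or normal cells, normal cells into healthy, pyknosed or fragmented nuclei, and pyknosed cells into mitotic or apoptotic; tubulin, mitochondrial-mass and membrane-permeability phenotypes are per cents of healthy-nucleus cells.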

[1] = 12 h, 1 µM, compound concentration 1 uM, replicate 1
[2] = 12 h, 1 µM, compound concentration 1 uM, replicate 2
[3] = 12 h, 10 µM, compound concentration 10 uM, replicate 1
[4] = 12 h, 10 µM, compound concentration 10 uM, replicate 2
[5] = 24 h, 1 µM, compound concentration 1 uM, replicate 1
[6] = 24 h, 1 µM, compound concentration 1 uM, replicate 2
[7] = 24 h, 10 µM, compound concentration 10 uM, replicate 1
[8] = 24 h, 10 µM, compound concentration 10 uM, replicate 2
[9] = 48 h, 10 µM, compound concentration 10 uM, replicate 1
[10] = 48 h, 10 µM, compound concentration 10 uM, replicate 2

SMILES: CC(=O)O[C@H]1C(=O)[C@@]2(C)[C@H]([C@H](OC(=O)c3ccccc3)[C@]3(O)C[C@H](OC(=O)[C@H](O)[C@@H](NC(=O)c4ccccc4)c4ccccc4)C(C)=C1C3(C)C)[C@]1(OC(C)=O)CO[C@@H]1C[C@@H]2O [PACLITAXEL]
- Population Apoptotic (%) [1]: 55% and 76%
- Population Fragmented Nuclei (%) [1]: 25% and 15%
- Population Healthy Nuclei (%) [1]: 66% and 75%
- Population Hoechst High Intensity Objects (%) [1]: 11% and 8%
- Population Membrane Permeable-Phenotype (%) [1]: 5%
- Population Mitochondria Different-Phenotype (%) [1]: 3% and 2%
- Population Mitotic Cells (%) [1]: 45% and 23%
- Population Normal (%) [1]: 88% and 91%
- Population Pyknosed Nuclei (%) [1]: 8% and 9%
- Population Tubulin-Different-Phenotype (%) [1]: 0%
- Total Cell Count [1]: 281 and 246
- Population Fragmented Nuclei (%) [2]: 46% and 34%
- Population Healthy Nuclei (%) [2]: 35% and 59%
- Population Hoechst High Intensity Objects (%) [2]: 32% and 39%
- Population Mitochondria Different-Phenotype (%) [2]: 10% and 15%
- Population Mitotic Cells (%) [2]: 40% and 100%
- Population Normal (%) [2]: 67% and 60%
- Population Pyknosed Nuclei (%) [2]: 18% and 6%
- Population Tubulin-Different-Phenotype (%) [2]: 10% and 26%
- Total Cell Count [2]: 80 and 73
- Population Apoptotic (%) [3]: 81% [middle of 4 runs]
- Population Fragmented Nuclei (%) [3]: 23% and 24%
- Population Healthy Nuclei (%) [3]: 61% [middle of 4 runs]
- Population Hoechst High Intensity Objects (%) [3]: 12% [middle of 4 runs]
- Population Membrane Permeable-Phenotype (%) [3]: 5% and 3%
- Population Mitochondria Different-Phenotype (%) [3]: 5% and 4% and 2%
- Population Mitotic Cells (%) [3]: 26% [middle of 4 runs]
- Population Normal (%) [3]: 88% and 90% and 79% and 87%
- Population Pyknosed Nuclei (%) [3]: 14% and 21% and 11%
- Total Cell Count [3]: 304 [middle of 4 runs]
- Population Fragmented Nuclei (%) [4]: 58% [middle of 4 runs]
- Population Healthy Nuclei (%) [4]: 42% [middle of 4 runs]
- Population Hoechst High Intensity Objects (%) [4]: 37% [middle of 4 runs]
- Population Normal (%) [4]: 68% and 62% and 51% and 72%
- Population Pyknosed Nuclei (%) [4]: 7% and 6% and 8%
- Population Tubulin-Different-Phenotype (%) [4]: 9% [middle of 4 runs]
- Total Cell Count [4]: 93 and 80 and 115
- Population Apoptotic (%) [5]: 48% and 38%
- Population Fragmented Nuclei (%) [5]: 18% and 13%
- Population Healthy Nuclei (%) [5]: 70% and 74%
- Population Hoechst High Intensity Objects (%) [5]: 14% and 13%
- Population Membrane Permeable-Phenotype (%) [5]: 5% and 4%
- Population Mitotic Cells (%) [5]: 52% and 61%
- Population Normal (%) [5]: 85% and 86%
- Population Pyknosed Nuclei (%) [5]: 11%
- Total Cell Count [5]: 264 and 252
- Population Fragmented Nuclei (%) [6]: 54% and 48%
- Population Healthy Nuclei (%) [6]: 28% and 48%
- Population Hoechst High Intensity Objects (%) [6]: 33% and 29%
- Population Membrane Permeable-Phenotype (%) [6]: 13% and 11%
- Population Mitochondria Different-Phenotype (%) [6]: 0% and 7%
- Population Mitotic Cells (%) [6]: 44% and 100%
- Population Normal (%) [6]: 66% and 70%
- Total Cell Count [6]: 80 and 77
- Population Apoptotic (%) [7]: 71% [middle of 4 runs]
- Population Fragmented Nuclei (%) [7]: 26% [middle of 4 runs]
- Population Healthy Nuclei (%) [7]: 64% [middle of 4 runs]
- Population Hoechst High Intensity Objects (%) [7]: 15% [middle of 4 runs]
- Population Mitochondria Different-Phenotype (%) [7]: 2% and 0%
- Population Normal (%) [7]: 85% and 87% and 84% and 75%
- Population Pyknosed Nuclei (%) [7]: 16% and 15%
- Total Cell Count [7]: 291 and 285 and 333
- Population Apoptotic (%) [8]: 44% [middle of 4 runs]
- Population Fragmented Nuclei (%) [8]: 62% [middle of 4 runs]
- Population Healthy Nuclei (%) [8]: 40% and 28% and 26%
- Population Hoechst High Intensity Objects (%) [8]: 35% [middle of 4 runs]
- Population Membrane Permeable-Phenotype (%) [8]: 17% [middle of 4 runs]
- Population Normal (%) [8]: 68% and 64% and 53% and 72%
- Population Pyknosed Nuclei (%) [8]: 11% [middle of 4 runs]
- Total Cell Count [8]: 93 [middle of 4 runs]

SMILES: CNC(=O)c1nn(C)c2c1C(C)(C)Cc1cnc(Nc3ccc(N4CCN(C)CC4)cc3)nc1-2 [MILCICLIB]
- Population Apoptotic (%) [1]: 74%
- Population Fragmented Nuclei (%) [1]: 26%
- Population Healthy Nuclei (%) [1]: 59%
- Population Hoechst High Intensity Objects (%) [1]: 6%
- Population Membrane Permeable-Phenotype (%) [1]: 15%
- Population Mitochondria Different-Phenotype (%) [1]: 7%
- Population Mitotic Cells (%) [1]: 25%
- Population Normal (%) [1]: 93%
- Population Pyknosed Nuclei (%) [1]: 14%
- Population Tubulin-Different-Phenotype (%) [1]: 30%
- Total Cell Count [1]: 202
- Population Apoptotic (%) [2]: 100%
- Population Fragmented Nuclei (%) [2]: 64%
- Population Healthy Nuclei (%) [2]: 34%
- Population Hoechst High Intensity Objects (%) [2]: 34%
- Population Membrane Permeable-Phenotype (%) [2]: 13%
- Population Mitochondria Different-Phenotype (%) [2]: 31%
- Population Mitotic Cells (%) [2]: 0%
- Population Normal (%) [2]: 65%
- Population Pyknosed Nuclei (%) [2]: 1%
- Population Tubulin-Different-Phenotype (%) [2]: 54%
- Total Cell Count [2]: 97
- Population Apoptotic (%) [3]: 61% and 65% and 87%
- Population Fragmented Nuclei (%) [3]: 29% and 25% and 26%
- Population Healthy Nuclei (%) [3]: 40% and 48% and 55%
- Population Hoechst High Intensity Objects (%) [3]: 11% and 12% and 13%
- Population Mitochondria Different-Phenotype (%) [3]: 14% and 12% and 10%
- Population Normal (%) [3]: 88% and 87% and 86%
- Population Pyknosed Nuclei (%) [3]: 30% and 25% and 18%
- Population Tubulin-Different-Phenotype (%) [3]: 77% and 74% and 40%
- Population Apoptotic (%) [4]: 66% and 73% and 60%
- Population Healthy Nuclei (%) [4]: 30% and 54% and 62%
- Population Mitotic Cells (%) [4]: 33% and 26% and 40%
- Population Normal (%) [4]: 70% and 90% and 97%
- Total Cell Count [4]: 99 and 122 and 65
- Population Apoptotic (%) [5]: 78%
- Population Fragmented Nuclei (%) [5]: 27%
- Population Healthy Nuclei (%) [5]: 57%
- Population Hoechst High Intensity Objects (%) [5]: 12%
- Population Membrane Permeable-Phenotype (%) [5]: 7%
- Population Mitochondria Different-Phenotype (%) [5]: 13%
- Population Mitotic Cells (%) [5]: 21%
- Population Normal (%) [5]: 87%
- Population Pyknosed Nuclei (%) [5]: 14%
- Population Tubulin-Different-Phenotype (%) [5]: 33%
- Total Cell Count [5]: 224
- Population Apoptotic (%) [6]: 50%
- Population Fragmented Nuclei (%) [6]: 60%
- Population Healthy Nuclei (%) [6]: 33%
- Population Hoechst High Intensity Objects (%) [6]: 33%
- Population Membrane Permeable-Phenotype (%) [6]: 10%
- Population Mitochondria Different-Phenotype (%) [6]: 30%
- Population Mitotic Cells (%) [6]: 50%
- Population Normal (%) [6]: 66%
- Population Pyknosed Nuclei (%) [6]: 6%
- Population Tubulin-Different-Phenotype (%) [6]: 40%
- Total Cell Count [6]: 90
- Population Apoptotic (%) [7]: 84% and 46% and 60%
- Population Fragmented Nuclei (%) [7]: 37% and 29% and 34%
- Population Healthy Nuclei (%) [7]: 47% and 50%
- Population Hoechst High Intensity Objects (%) [7]: 20% and 12% and 15%
- Population Mitochondria Different-Phenotype (%) [7]: 16% and 28% and 27%
- Population Normal (%) [7]: 79% and 87% and 84%
- Population Pyknosed Nuclei (%) [7]: 15% and 22%
- Population Tubulin-Different-Phenotype (%) [7]: 46% and 80% and 58%
- Population Apoptotic (%) [8]: 50% and 66% and 86%
- Population Healthy Nuclei (%) [8]: 34% and 49% and 61%
- Population Hoechst High Intensity Objects (%) [8]: 18%
- Population Normal (%) [8]: 81%
- Population Tubulin-Different-Phenotype (%) [8]: 35% and 100%
- Total Cell Count [8]: 110 and 78 and 118
- Population Apoptotic (%) [9]: 25% and 33%
- Population Fragmented Nuclei (%) [9]: 45% and 39%
- Population Healthy Nuclei (%) [9]: 42% and 49%
- Population Hoechst High Intensity Objects (%) [9]: 15% and 19%
- Population Membrane Permeable-Phenotype (%) [9]: 22% and 10%
- Population Mitochondria Different-Phenotype (%) [9]: 15% and 22%
- Population Mitotic Cells (%) [9]: 75% and 66%
- Population Normal (%) [9]: 84% and 80%
- Population Pyknosed Nuclei (%) [9]: 11%
- Population Tubulin-Different-Phenotype (%) [9]: 68% and 80%
- Total Cell Count [9]: 124 and 166
- Population Apoptotic (%) [10]: 66%
- Population Fragmented Nuclei (%) [10]: 35% and 36%
- Population Healthy Nuclei (%) [10]: 62% and 60%
- Population Hoechst High Intensity Objects (%) [10]: 18% and 14%
- Population Membrane Permeable-Phenotype (%) [10]: 16% and 11%
- Population Mitochondria Different-Phenotype (%) [10]: 11% and 17%
- Population Mitotic Cells (%) [10]: 33%
- Population Normal (%) [10]: 81% and 85%
- Population Pyknosed Nuclei (%) [10]: 2%
- Population Tubulin-Different-Phenotype (%) [10]: 84% and 96%
- Total Cell Count [10]: 169 and 170
